Experimental data taken from ChEMBL document CHEMBL3243964, “Biomolecules bearing the S- or SeAsMe2 function: amino acid and steroid derivatives” (J Med Chem, 1979).
Active and inactive are the calls of the source. The calls are words filed in the database; no cut-off is given here.

Columns and labels:
[1] = tested on: L1210; experiment: Carcinostatic activity against mouse L1210 cells allografted in mouse assessed as increase in survival at 100 mg/kg relative to control; format: functional
[2] = species on record: Mus musculus; experiment: Toxicity in mouse allografted with mouse L1210 cells; format: organism-based
[3] = tested on: L1210; experiment: Carcinostatic activity against mouse L1210 cells allografted in mouse assessed as increase in life span at 100 mg/kg relative to control; format: functional
Procedure, shortened: (§1)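 Mice bearing L1210 lymphoid leukemia, tested externally. Read-out is percent increased life span (ILS) of treated versus control animals at the dose shown in mg/kg.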

[4] = tested on: L1210; experiment: Carcinostatic activity against mouse L1210 cells allografted in mouse assessed as increase in survival at 50 mg/kg relative to control; format: functional
[5] = tested on: Staphylococcus aureus; experiment: Bacteriostatic activity against Staphylococcus aureus 209 cultured in nutrient broth; format: functional, organism-based
Procedure, shortened: (§2)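 Bacteria grown in nutrient broth with the compound. Read-out is inhibition of growth, with total inhibition scored. Gram-negative (K. pneumoniae) and Gram-positive strains were tested.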

[6] = tested on: Staphylococcus aureus; experiment: Bacteriostatic activity against Staphylococcus aureus 209; format: functional
[7] = tested on: L1210; experiment: Carcinostatic activity against mouse L1210 cells allografted in mouse assessed as increase in life span at 500 mg/kg relative to control; format: functional; procedure, shortened: as §1
[8] = tested on: Klebsiella pneumoniae; experiment: Bacteriostatic activity against Klebsiella pneumoniae; format: functional, organism-based; procedure, shortened: as §2

Compound	T/C [1] [%]	Activity [2] [mg/kg]	Activity [3] [%]	T/C [4] [%]	growth inhibition (GI) [5]	inhibition zone (IZ) [6] [mm]	Activity [7] [%]	Activity [8]
C[As](C)SCC[C@H](NC(=O)[C@@H](N)CCS[As](C)C)C(=O)O	144	> 200	–	–	–	–	–	–
C[As](C)SCC[C@@H](CCCCC(=O)O)S[As](C)C	–	100	33	128	–	–	–	–
C[As](C)SCC(N)C(=O)O (racemic)	–	200	–	110	Active	15	–	–
C[As](C)SC[C@H](NC(=O)CC[C@H](N)C(=O)O)C(=O)NCC(=O)O [DARINAPARSIN]	164	400	–	–	Active	20	33	Active
